The source of these data is ChEMBL document CHEMBL3808307, “Triazolylthioacetamide: A Valid Scaffold for the Development of New Delhi Metallo-β-Lactmase-1 (NDM-1) Inhibitors” (ACS Med Chem Lett, 2016).

The subject of assay [1] is Stenotrophomonas maltophilia. The assay can be described thus: Inhibition of Stenotrphomonas maltophilia metallo-beta-lactamase L1 up to 10 uM preincubated for 60 min followed by addition of cefazolin as substrate by spectrometry method. A digest of the protocol:
(§1)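 Purified recombinant MβL preincubated with inhibitor for 60 min, then hydrolysis followed by UV spectrometry. Substrate was cefazolin, or imipenem for ImiS, at 26–160 μM. Inhibitor ranged 15 nM to 10 μM. IC50 was the concentration giving a 50% drop in enzyme activity, calculated from kinetic data.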

For assay [2], the system named is Aeromonas veronii bv. sobria. Put plainly: Inhibition of Aeromonas veronii bv. sorbia Metallo-beta-lactamase ImiS up to 10 uM preincubated for 60 min followed by addition of imipenem as substrate by spectrometry method. A digest of the protocol: as §1
In assay [3] the target is Metallo-beta-lactamase type 2 (Bacteroides fragilis) (UniProt P25910). The assay can be described thus: Inhibition of Bacteroides fragilis CcrA metallo-beta-lactamase up to 10 uM preincubated for 60 min followed by addition of cefazolin as substrate by spectrometry method. A digest of the protocol:
as §1

For assay [4], the target named is T1, Metallo-beta-lactamase type 2 (Klebsiella pneumoniae, UniProt C7C422). Put plainly: Inhibition of Klebsiella pneumoniae metallo-beta-lactamase NDM-1 expressed in Escherichia coli BL21(DE3) cells preincubated for 60 min followed by addition of cefazolin as substrate by spectrometry method. A digest of the protocol:
as §1

The target in assay [5] is T1, Metallo-beta-lactamase type 2. The assay can be described thus: Mixed type inhibition of Klebsiella pneumoniae metallo-beta-lactamase NDM-1 expressed in Escherichia coli BL21(DE3) cells assessed as hydrolysis of cefazolin preincubated for 60 min followed by addition of cefazolin by Lineweaver-Burk plot analysis. A digest of the protocol: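 Purified recombinant NDM-1 preincubated with inhibitor for 60 min. Cefazolin hydrolysis was then followed by UV spectrometry, with substrate varied 26–160 μM and inhibitor at 0, 0.25, 0.5 and 1.0 μM. Mode was taken from Lineweaver–Burk plots. Ki came from replots of slope and intercept […].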

By IC50 is commonly meant the midpoint of a concentration-inhibition curve. A higher IC50 goes with weaker potency in that assay. As a reminder, the Ki is a dissociation constant, usually derived from enzyme kinetics or from competition with a known ligand.

Calls of active or inactive are those of the source. The rule behind the calls is not given here.

T1 sequence (C7C422 whole entry): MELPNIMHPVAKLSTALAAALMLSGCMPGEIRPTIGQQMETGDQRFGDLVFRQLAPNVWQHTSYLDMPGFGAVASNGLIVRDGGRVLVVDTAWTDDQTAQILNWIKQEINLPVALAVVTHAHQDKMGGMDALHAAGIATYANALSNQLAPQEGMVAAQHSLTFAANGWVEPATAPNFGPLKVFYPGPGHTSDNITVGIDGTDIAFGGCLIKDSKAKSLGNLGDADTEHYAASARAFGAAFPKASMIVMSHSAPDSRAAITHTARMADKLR
Chain of Metallo-beta-lactamase type 2 (Bacteroides fragilis) (P25910 whole entry): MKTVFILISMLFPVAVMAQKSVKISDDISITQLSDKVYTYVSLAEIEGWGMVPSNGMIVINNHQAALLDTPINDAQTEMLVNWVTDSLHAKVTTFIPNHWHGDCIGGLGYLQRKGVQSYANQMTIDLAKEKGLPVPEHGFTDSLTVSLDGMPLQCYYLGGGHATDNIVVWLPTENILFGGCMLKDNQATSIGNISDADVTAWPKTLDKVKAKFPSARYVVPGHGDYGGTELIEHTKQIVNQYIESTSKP

As to `Nc1ccccc1-c1nnc(SCC(=O)Nc2ccccc2Cl)[nH]1`, the inhibition result in assay [1], in assay [2] and in assay [3] was “inactive” in each case. The compound also had an IC50 in assay [4] of 610 nM.

Turning to `Nc1ccccc1-c1nnc(SCC(=O)Nc2ccccc2)[nH]1`, the inhibition entry in assay [1], in assay [2] and in assay [3] was “inactive” in each case. In assay [4], inhibition was half-maximal at 330 nM (IC50).

For `O=C(CSc1nnc(-c2ccc(O)cc2)[nH]1)Nc1ccccc1Cl`, the inhibition entry in assay [1], in assay [2] and in assay [3] was “inactive” each time. The compound also gave an IC50 in assay [4] of 520 nM.

For `Cc1ccccc1NC(=O)CSc1nnc(-c2ccccc2O)[nH]1`, the inhibition result in assay [1], in assay [2] and in assay [3] was “inactive” each time. For the same compound, in assay [4], inhibition was half-maximal at 160 nM (IC50).

Turning to `O=C(CSc1nnc(-c2ccccc2)[nH]1)Nc1cccc(Cl)c1`, the inhibition result in assay [1], in assay [2] and in assay [3] was “inactive” each time. For the same compound, in assay [4], the half-maximal inhibitory concentration (IC50) worked out at 690 nM.

As for `Cc1ccccc1NC(=O)CSc1nnc(-c2ccccc2)[nH]1`, the inhibition result in assay [1], in assay [2] and in assay [3] was “inactive” throughout. Further, the IC50 in assay [4] is 190 nM.

`CCc1ccccc1NC(=O)CSc1nnc(-c2ccccc2O)[nH]1`: the inhibition result in assay [1], in assay [2] and in assay [3] was “inactive” in each case. In assay [4], the IC50 stood at 930 nM.

Take `CCc1ccccc1NC(=O)CSc1nnc(-c2ccc(O)cc2)[nH]1`: the inhibition result in assay [1], in assay [2] and in assay [3] was “inactive” each time. The compound also registered an IC50 in assay [4] of 1500 nM.

As to `O=C(CSc1nnc(-c2ccccc2O)[nH]1)Nc1cccc(Cl)c1`, the inhibition result in assay [1], in assay [2] and in assay [3] was “inactive” in each case. In addition, in assay [4], half-maximal inhibition (IC50) was put at 160 nM.

`CCCCc1ccc(NC(=O)CSc2nnc(-c3ccccc3N)[nH]2)cc1`: the inhibition entry in assay [1], in assay [2] and in assay [3] was “inactive” in each case. Further, in assay [5], the Ki stood at 490 nM. This compound came in with an IC50 in assay [4] of 160 nM.

Consider `O=C(CSc1nnc(-c2ccccc2)[nH]1)Nc1ccccc1Cl`, for which the inhibition result in assay [1], in assay [2] and in assay [3] was “inactive” in each case. The compound also showed an IC50 in assay [4] of 350 nM.

As to `CCCCc1ccc(NC(=O)CSc2nnc(-c3ccccc3)[nH]2)cc1`, the inhibition result in assay [1], in assay [2] and in assay [3] was “inactive” in each case. Also, 150 nM corresponded to half-maximal inhibition in assay [4] (IC50).

Take `O=C(CSc1nnc(-c2ccccc2O)[nH]1)Nc1ccccc1Cl`: the inhibition result in assay [1], in assay [2] and in assay [3] was “inactive” each time. This compound also showed an IC50 in assay [4] of 980 nM.

For the compound `O=C(CSc1nnc(-c2ccc(O)cc2)[nH]1)Nc1ccccc1`, the inhibition entry in assay [1], in assay [2] and in assay [3] was “inactive” in each case. In assay [4], this compound returned an IC50 of 1200 nM.

Turning to `O=C(CSc1nnc(-c2ccc(O)cc2)[nH]1)Nc1cccc(Cl)c1`, the inhibition entry in assay [1], in assay [2] and in assay [3] was “inactive” throughout. For the same compound, the Ki in assay [5] came out at 630 nM. In assay [4], this compound displayed an IC50 of 370 nM.

Take `Nc1ccccc1-c1nnc(SCC(=O)Nc2cccc(Cl)c2)[nH]1`: the inhibition entry in assay [1], in assay [2] and in assay [3] was “inactive” in each case. In assay [4], this compound showed an IC50 of 230 nM.

With `CCCCc1ccc(NC(=O)CSc2nnc(-c3ccc(O)cc3)[nH]2)cc1`, the inhibition entry in assay [1], in assay [2] and in assay [3] was “inactive” in each case. For the same compound, inhibition in assay [4] was half-maximal at 480 nM (IC50).

As for `O=C(CSc1nnc(-c2ccccc2)[nH]1)Nc1ccccc1`, the inhibition entry in assay [1], in assay [2] and in assay [3] was “inactive” throughout. This compound also showed an IC50 in assay [4] of 170 nM.

In the case of `Cc1ccccc1NC(=O)CSc1nnc(-c2ccc(O)cc2)[nH]1`, the inhibition entry in assay [1], in assay [2] and in assay [3] was “inactive” throughout. Also, in assay [4], the IC50 turned out to be 980 nM.

Consider `CCc1ccccc1NC(=O)CSc1nnc(-c2ccccc2N)[nH]1`, for which the inhibition result in assay [1], in assay [2] and in assay [3] was “inactive” in each case. For the same compound, in assay [4], half-maximal inhibition (IC50) required 450 nM.

On to `O=C(CSc1nnc(-c2ccccc2O)[nH]1)Nc1ccccc1`, for which the inhibition entry in assay [1], in assay [2] and in assay [3] was “inactive” each time. Further, half-maximal inhibition in assay [4] (IC50) required 420 nM.

Regarding `CCCCc1ccc(NC(=O)CSc2nnc(-c3ccccc3O)[nH]2)cc1`, the inhibition result in assay [1], in assay [2] and in assay [3] was “inactive” in each case. The compound further gave an IC50 in assay [4] of 160 nM.

Take `Cc1ccccc1NC(=O)CSc1nnc(-c2ccccc2N)[nH]1`: the inhibition result in assay [1], in assay [2] and in assay [3] was “inactive” each time. Besides, in assay [4], the IC50 is 1900 nM.

As for `CCc1ccccc1NC(=O)CSc1nnc(-c2ccccc2)[nH]1`, the inhibition entry in assay [1], in assay [2] and in assay [3] was “inactive” throughout. Besides, the IC50 in assay [4] is 990 nM.
